These results are taken from ChEMBL document CHEMBL4376814, “Novel cyclin-dependent kinase 9 (CDK9) inhibitor with suppression of cancer stemness activity against non-small-cell lung cancer” (Eur J Med Chem, 2019).

In assay [1] the target is Tyrosine-protein kinase ABL1 (Homo sapiens) (UniProt P00519). Kind of assay: Inhibition of human ABL1 at 1 uM using EAIYAAPFAKKK as substrate measured after 40 mins by [gamma33P]ATP by scintillation counting method relative to control. An outline of the steps: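 Percent inhibition of kinase activity at a single compound concentration, measured by the outsourced Eurofins KinaseProfiler panel. Values are the mean of two independent experiments.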

The target in assay [2] is Death-associated protein kinase 3 (Homo sapiens) (UniProt O43293). Description: Inhibition of recombinant human ZIPK (1 to 290 residues) at 1 uM using KKLNRTLSFAEPG as substrate measured after 40 mins in presence of [gamma33P]ATP by scintillation counting method relative to control. In outline: (§1)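 Single-point inhibition at 1 µM was measured in the Eurofins KinaseProfiler panel. Values are the mean of two independent experiments.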

The target of assay [3] is Serine/threonine-protein kinase 32B (Homo sapiens) (UniProt Q9NY57). Kind of assay: Inhibition of recombinant full-length human STK32B at 1 uM using casein as substrate measured after 120 mins in presence of [gamma33P]ATP by scintillation counting method relative to control.
The test system of assay [4] is Angiopoietin-1 receptor (Homo sapiens), Q02763 [Q939H,Q940H,R849W]. Kind of assay: Inhibition of human Tie2 Q939H/Q940H/R849W mutant (771 to end residues) at 1 uM using EFPIYDFLPAKKK as substrate measured after 40 mins in presence of [gamma33P]ATP by scintillation counting method relative to control. In outline:
as §1

The target of assay [5] is Serine/threonine-protein kinase 38-like (Homo sapiens) (UniProt Q9Y2H1). Description: Inhibition of recombinant human NDR2 (83 to end residues) at 1 uM using RSRSRSRSRSRSRSR as substrate measured after 120 mins in presence of [gamma33P]ATP by scintillation counting method relative to control.
Assay [6] concerns the target Serine/threonine-protein kinase PAK 6 (Homo sapiens) (UniProt Q9NQU5). Kind of assay: Inhibition of recombinant human PAK6 (382 to end residues) at 1 uM using RRRLSFAEPG as substrate measured after 40 mins in presence of [gamma33P]ATP by scintillation counting method relative to control.
Assay [7] concerns the target Mitogen-activated protein kinase kinase kinase 9 (Homo sapiens) (UniProt P80192). Kind of assay: Inhibition of recombinant human MLK1 (134 to 414 residues) at 1 uM using casein as substrate measured after 40 mins in presence of [gamma33P]ATP by scintillation counting method relative to control.
The target of assay [8] is Protein kinase C delta type (Homo sapiens) (UniProt Q05655). Description: Inhibition of recombinant human PKCdelta (2 to end residues) at 1 uM using ERMRPRKRQGSVRRR as substrate measured after 40 mins in presence of [gamma33P]ATP by scintillation counting method relative to control.
For assay [9], the target named is Cyclin-dependent kinase 9 (Homo sapiens) (UniProt P50750). Particulars: A549, 0.25 uM.
Assay [10] addresses Mitogen-activated protein kinase 11 (Homo sapiens) (UniProt Q15759). Description: Inhibition of recombinant full-length human SAPK2b at 1 uM using myelin basic protein as substrate measured after 40 mins in presence of [gamma33P]ATP by scintillation counting method relative to control.
The test system of assay [11] is NCI-H1299. Description: Inhibition of tumorsphere formation in human H1299 cells after 2 weeks by microscopic analysis. The assay is classed as functional, cell-based.
Assay [12] has as its target Protein kinase C iota type (Homo sapiens) (UniProt P41743). Description: Inhibition of recombinant full-length human PKCiota at 1 uM using ERMRPRKRQGSVRRRV as substrate measured after 40 mins in presence of [gamma33P]ATP by scintillation counting method relative to control.
Assay [13] concerns the target CDC7/Cyclin B1 (Homo sapiens) (UniProt P14635+O00311). Description: Inhibition of recombinant full-length human CDC7/cyclinB1 at 1 uM using Histone H1 as substrate measured after 120 mins in presence of [gamma33P]ATP by scintillation counting method relative to control. The assay is classed as protein-complex assay.
For assay [14], the target named is Serine/threonine-protein kinase MRCK alpha (Homo sapiens) (UniProt Q5VT25). Description: Inhibition of recombinant human MRCKalpha (1 to 473 residues) at 1 uM using KKRNRTLTV as substrate measured after 40 mins in presence of [gamma33P]ATP by scintillation counting method relative to control.
Sequence of Serine/threonine-protein kinase MRCK alpha (Homo sapiens) (Q5VT25 whole entry, the tested form may be a part): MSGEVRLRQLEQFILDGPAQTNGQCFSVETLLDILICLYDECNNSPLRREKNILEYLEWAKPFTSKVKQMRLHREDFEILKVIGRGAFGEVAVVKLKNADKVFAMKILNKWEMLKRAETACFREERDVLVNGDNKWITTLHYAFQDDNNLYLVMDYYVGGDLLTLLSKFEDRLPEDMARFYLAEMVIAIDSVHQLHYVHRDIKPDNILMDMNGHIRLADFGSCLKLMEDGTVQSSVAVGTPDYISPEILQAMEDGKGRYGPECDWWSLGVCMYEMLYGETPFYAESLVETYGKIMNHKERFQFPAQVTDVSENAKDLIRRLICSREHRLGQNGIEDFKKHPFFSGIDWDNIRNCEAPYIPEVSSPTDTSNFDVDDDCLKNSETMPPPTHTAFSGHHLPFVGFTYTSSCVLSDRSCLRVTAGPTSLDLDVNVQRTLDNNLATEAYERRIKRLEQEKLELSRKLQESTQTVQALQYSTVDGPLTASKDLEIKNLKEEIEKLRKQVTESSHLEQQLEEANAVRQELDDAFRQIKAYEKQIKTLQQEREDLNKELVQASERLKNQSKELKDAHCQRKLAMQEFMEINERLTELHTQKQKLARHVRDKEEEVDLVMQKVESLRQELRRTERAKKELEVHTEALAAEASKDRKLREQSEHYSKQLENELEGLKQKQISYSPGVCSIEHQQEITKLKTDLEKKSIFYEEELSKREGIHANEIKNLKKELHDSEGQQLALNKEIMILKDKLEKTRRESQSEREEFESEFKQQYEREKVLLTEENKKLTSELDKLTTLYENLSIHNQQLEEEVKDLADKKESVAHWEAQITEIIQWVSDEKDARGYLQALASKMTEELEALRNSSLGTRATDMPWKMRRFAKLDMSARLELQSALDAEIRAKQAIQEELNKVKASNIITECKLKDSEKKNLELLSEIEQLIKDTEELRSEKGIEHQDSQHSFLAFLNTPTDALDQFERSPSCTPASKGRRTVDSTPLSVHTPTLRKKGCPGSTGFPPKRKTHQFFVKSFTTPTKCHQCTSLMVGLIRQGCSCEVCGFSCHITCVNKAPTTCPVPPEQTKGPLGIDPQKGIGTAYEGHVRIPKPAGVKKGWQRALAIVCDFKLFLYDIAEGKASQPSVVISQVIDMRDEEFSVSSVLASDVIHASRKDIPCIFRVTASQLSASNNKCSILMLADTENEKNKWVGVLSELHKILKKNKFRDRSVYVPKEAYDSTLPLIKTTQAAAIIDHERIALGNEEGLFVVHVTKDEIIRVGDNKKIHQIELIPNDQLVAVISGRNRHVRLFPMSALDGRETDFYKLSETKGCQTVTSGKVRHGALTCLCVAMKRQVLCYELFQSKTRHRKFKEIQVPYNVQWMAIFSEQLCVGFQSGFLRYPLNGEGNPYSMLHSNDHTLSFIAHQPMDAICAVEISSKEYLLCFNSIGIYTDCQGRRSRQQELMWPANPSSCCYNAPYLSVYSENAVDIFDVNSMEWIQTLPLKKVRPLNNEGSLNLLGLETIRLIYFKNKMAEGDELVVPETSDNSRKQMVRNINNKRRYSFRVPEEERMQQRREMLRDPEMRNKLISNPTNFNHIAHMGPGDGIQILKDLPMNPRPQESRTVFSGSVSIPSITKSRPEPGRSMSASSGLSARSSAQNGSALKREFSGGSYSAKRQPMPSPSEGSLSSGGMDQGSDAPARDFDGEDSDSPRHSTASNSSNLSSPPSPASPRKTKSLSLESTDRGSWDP
Assay [15] has as its system NCI-H1299. Kind of assay: Downregulation of SOX2 in human H1299 cells at 0.25 to 1 uM by Western blot analysis. The assay is classed as functional, cell-based.
For assay [16], the target named is Serine/threonine-protein kinase PRP4 homolog (Homo sapiens) (UniProt Q13523). Description: Inhibition of human PRP4 (663 to end residues) at 1 uM using casein as substrate measured after 120 mins in presence of [gamma33P]ATP by scintillation counting method relative to control. An outline of the steps: as §1
Assay [17] has as its target Mitogen-activated protein kinase kinase kinase kinase 2 (Homo sapiens) (UniProt Q12851). Description: Inhibition of recombinant human GCK (1 to 473 residues) at 1 uM using myelin basic protein as substrate measured after 40 mins in presence of [gamma33P]ATP by scintillation counting method relative to control.
The target of assay [18] is Serine/threonine-protein kinase STK11 (Homo sapiens) (UniProt Q15831). Description: Inhibition of recombinant full-length human LKB1 at 1 uM using LSNLYHQGKFLQTFCGSPLYRRR as substrate measured after 40 mins in presence of [gamma33P]ATP by scintillation counting method relative to control.
Sequence of Serine/threonine-protein kinase STK11 (Homo sapiens) (Q15831 whole entry): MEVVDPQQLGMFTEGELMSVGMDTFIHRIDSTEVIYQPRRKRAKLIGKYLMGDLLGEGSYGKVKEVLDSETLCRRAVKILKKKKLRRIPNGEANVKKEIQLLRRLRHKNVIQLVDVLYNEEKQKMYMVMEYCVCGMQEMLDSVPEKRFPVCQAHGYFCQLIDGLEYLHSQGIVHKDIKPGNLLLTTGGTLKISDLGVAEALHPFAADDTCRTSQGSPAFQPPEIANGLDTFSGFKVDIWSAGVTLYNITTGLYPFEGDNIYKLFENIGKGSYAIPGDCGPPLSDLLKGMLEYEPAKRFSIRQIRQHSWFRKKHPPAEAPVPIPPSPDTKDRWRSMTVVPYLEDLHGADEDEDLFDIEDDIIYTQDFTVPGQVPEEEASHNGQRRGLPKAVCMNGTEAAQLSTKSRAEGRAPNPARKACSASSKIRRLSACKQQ
Assay [19] is filed under the species Homo sapiens. Description: Inhibition of recombinant human ARAF Y301D/Y302D mutant (273 to end residues) at 1 uM using myelin basic protein as substrate measured after 40 mins in presence of [gamma33P]ATP by scintillation counting method relative to control.
Assay [20] has as its system Glycogen synthase kinase-3 beta (Homo sapiens), P49841 [UNDEFINED MUTATION]. Description: Inhibition of human recombinant GSK3beta H350L mutant (2 to end residues) at 1 uM using YRRAAVPPSPSLSR as substrate incubated for 40 mins in presence of [gamma-33P]ATP at Km concentration by radiometric assay relative to control. In outline: as §1
Assay [21] addresses 3-phosphoinositide-dependent protein kinase 1 (Homo sapiens) (UniProt O15530). Description: Inhibition of recombinant human PDK1 (52 to end residues) at 1 uM using PDKtide as substrate measured after 40 mins in presence of [gamma33P]ATP by scintillation counting method relative to control.
For assay [22], the target named is Calcium/calmodulin-dependent protein kinase type 1 (Homo sapiens) (UniProt Q14012). Description: Inhibition of recombinant human CaMK1 (2 to end residues) at 1 uM using calmodulin as substrate measured after 40 mins in presence of [gamma33P]ATP by scintillation counting method relative to control.
The target of assay [23] is Ephrin type-A receptor 7 (Homo sapiens) (UniProt Q15375). Description: Inhibition of recombinant human EphA7 (613 to 909 residues) at 1 uM using KTFCGTPEYLAPEVRREPRILSEEEQEMFRDFDYIADWC as substrate measured after 40 mins in presence of [gamma33P]ATP by scintillation counting method relative to control.
Sequence of Ephrin type-A receptor 7 (Homo sapiens) (Q15375 28-998 limits assumed): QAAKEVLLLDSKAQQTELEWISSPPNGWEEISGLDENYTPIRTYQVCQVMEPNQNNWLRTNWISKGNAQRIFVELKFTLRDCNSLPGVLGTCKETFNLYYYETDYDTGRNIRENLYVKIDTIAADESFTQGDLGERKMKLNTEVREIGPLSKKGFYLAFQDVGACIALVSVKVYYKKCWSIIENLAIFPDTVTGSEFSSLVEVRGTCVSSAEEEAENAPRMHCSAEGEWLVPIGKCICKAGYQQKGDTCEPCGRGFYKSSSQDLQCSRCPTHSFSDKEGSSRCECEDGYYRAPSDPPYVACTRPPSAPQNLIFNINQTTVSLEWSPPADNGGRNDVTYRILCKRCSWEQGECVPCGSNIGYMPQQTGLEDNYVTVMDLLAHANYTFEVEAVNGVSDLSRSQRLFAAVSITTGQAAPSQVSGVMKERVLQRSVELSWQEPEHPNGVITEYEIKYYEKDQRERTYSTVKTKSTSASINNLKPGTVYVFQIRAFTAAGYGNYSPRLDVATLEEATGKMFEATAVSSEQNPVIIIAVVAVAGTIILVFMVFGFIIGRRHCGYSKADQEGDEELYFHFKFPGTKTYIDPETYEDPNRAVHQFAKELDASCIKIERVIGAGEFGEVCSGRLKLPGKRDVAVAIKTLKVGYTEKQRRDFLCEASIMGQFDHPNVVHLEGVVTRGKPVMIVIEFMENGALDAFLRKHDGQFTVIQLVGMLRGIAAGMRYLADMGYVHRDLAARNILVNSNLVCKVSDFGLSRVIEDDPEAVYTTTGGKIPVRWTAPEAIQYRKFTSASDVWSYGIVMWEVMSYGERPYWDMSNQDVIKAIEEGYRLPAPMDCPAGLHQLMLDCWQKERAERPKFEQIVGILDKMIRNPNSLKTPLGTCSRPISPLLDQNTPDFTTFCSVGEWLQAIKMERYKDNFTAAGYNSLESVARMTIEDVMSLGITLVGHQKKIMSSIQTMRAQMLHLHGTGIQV

For orientation: inhibition means the change of the read-out against control, counted positive when it falls.

Active and inactive are the calls of the source. No cut-off for these calls is given here.

Sequence of Angiopoietin-1 receptor (Homo sapiens), Q02763 [Q939H,Q940H,R849W] (Q02763 whole entry R849W/Q939H/Q940H): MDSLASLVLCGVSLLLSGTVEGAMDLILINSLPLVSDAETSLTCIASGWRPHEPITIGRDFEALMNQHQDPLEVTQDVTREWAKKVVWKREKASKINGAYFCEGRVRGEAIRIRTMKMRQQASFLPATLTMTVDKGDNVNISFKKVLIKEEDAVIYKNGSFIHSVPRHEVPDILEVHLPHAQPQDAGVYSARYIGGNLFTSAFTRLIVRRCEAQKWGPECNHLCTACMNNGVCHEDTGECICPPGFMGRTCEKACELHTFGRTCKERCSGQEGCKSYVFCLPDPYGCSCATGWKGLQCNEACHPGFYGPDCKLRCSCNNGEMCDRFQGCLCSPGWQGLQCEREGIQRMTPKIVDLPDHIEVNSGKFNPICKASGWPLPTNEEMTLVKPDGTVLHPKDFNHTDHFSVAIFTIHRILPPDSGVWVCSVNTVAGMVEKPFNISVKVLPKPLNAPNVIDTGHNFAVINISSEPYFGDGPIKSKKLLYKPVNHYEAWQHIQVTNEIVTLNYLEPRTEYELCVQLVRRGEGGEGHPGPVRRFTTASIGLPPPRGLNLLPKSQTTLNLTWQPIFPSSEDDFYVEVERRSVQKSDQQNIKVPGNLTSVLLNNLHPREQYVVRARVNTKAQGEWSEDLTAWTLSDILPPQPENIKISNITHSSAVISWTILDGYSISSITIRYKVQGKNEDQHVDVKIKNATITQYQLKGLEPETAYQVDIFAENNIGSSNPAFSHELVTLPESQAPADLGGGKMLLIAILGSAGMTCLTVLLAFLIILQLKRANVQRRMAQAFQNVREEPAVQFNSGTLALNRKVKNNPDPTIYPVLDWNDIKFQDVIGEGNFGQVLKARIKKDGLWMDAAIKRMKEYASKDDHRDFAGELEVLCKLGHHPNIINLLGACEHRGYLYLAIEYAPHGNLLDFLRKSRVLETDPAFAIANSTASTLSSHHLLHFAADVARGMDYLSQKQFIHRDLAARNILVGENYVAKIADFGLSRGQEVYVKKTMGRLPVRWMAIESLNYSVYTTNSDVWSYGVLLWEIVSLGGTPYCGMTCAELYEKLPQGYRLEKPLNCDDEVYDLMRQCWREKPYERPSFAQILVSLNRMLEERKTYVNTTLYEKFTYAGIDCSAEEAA
Sequence of Protein kinase C iota type (Homo sapiens) (P41743 whole entry): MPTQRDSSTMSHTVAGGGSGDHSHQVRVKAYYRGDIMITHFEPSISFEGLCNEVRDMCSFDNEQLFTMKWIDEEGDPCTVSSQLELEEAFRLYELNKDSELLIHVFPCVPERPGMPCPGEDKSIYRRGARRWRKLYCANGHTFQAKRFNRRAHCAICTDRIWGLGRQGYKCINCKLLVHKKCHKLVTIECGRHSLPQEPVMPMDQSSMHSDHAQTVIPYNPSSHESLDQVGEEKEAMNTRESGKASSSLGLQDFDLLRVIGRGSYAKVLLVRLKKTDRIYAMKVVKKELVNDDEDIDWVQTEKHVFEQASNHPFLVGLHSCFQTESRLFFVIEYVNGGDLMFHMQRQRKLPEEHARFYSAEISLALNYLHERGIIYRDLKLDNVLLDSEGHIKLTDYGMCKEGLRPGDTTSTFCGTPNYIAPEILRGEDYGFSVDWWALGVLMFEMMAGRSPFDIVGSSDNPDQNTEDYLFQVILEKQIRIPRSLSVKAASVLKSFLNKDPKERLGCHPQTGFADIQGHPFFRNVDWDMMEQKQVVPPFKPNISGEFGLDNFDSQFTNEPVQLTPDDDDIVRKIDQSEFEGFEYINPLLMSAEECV

Take `CN(C)C(=O)c1cc2cnc(Nc3ccc(NC(=O)CCCCCCCN=C=S)cc3)nc2n1C1CCCC1`: the inhibition is 88% in [1]; 1% in assay [2]; 49% in assay [3]; 12% in [4]; 20% in assay [5]; 9% in assay [6]. In addition, the inhibition in assay [7] is 34%; in [8], 8%; in assay [10], 27%; in assay [11] it was “Dose-dependent effect”; in [12], -4%; in assay [13] it was 75%. Moreover, the inhibition is -5% in assay [14]; 1% in assay [16]; 81% in [17]; 0% in assay [18]; -1% in assay [19]; 32% in assay [20]. In addition, the inhibition turned out to be 1% in assay [21], 6% in [22] and 6% in assay [23]. Also, the inhibition result in [9] is “Active”. Besides, the outcome in assay [15] was Active.
